Screens (PubChem BioAssay)
Jurkat NFkB inh: inhibitors of induced NF-kB luciferase reporter, primary screen, TCR NF-kB activation inhibitor project, cell-based, luminescence, uHTS | Jurkat, PMA/ionomycin-induced NF-kB luciferase reporter | AID 435003, 2010 | inhibition, % at 4 µM | 330,000 compounds, 0.53% hits; in the data active means inhibition above about 50%
Gli-Sufu block: Gli-Sufu pathway antagonists, primary screen, luciferase luminescence, Sufu-KO-LIGHT cells, uHTS; 340,000 compounds, 0.74% hits; Sufu-KO-LIGHT fibroblasts, Gli luciferase reporter luminescence; AID 588413, 2011; inhibition, % at 5 µM;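 active means inhibition above about 55%, limit read from the data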;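 further: 0% = DMSO-treated cells and 100% = wells with medium but no cells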
UPR XBP1 act: activators of adaptive XBP1 UPR arm, primary screen, cell-based, CHO-XBP1 luciferase reporter, luminescence, uHTS; activation, % at 20 µM; IRE1-XBP1 UPR activation; percent of tunicamycin response, DMSO as zero; 330,000 compounds, 0.33% hits;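 active means versus positive control, 20 µM dose yields 30% or more activation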;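 further: 100% = tunicamycin at 10 µg/mL and 0% = DMSO only wells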
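Signal: luciferase luminescence; Assay system: CHO-XBP1 luciferase reporter cells; Amount: one thousand reporter cells per well; Dosing: 20 µM single concentration, DMSO 1%; Benchmarks: high control tunicamycin 10 µg/mL final, low control DMSO vehicle only; Schedule: 6 h compound exposure at 37 °C, 5% CO2; Evaluation: percent activation relative to tunicamycin reference.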
CHOP inh: inhibitors of CHOP promoter induction, primary screen, cell-based, unfolded protein response, luciferase reporter | inhibition, % at 10 µM | CHO-K1 CHOP-promoter luciferase, tunicamycin-induced, 15-18 h | AID 2732, 2010 | 220,000 compounds, 3.8% hits;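 active means compounds that reduced the stress-induced luciferase reporter signal by more than about 70% of percent inhibition, limit read from the data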;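 further: 0% = tunicamycin plus vehicle and 100% = wells without tunicamycin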
CHOP UPR activ: activators of apoptotic CHOP UPR arm, primary screen, cell-based, CHO-CHOP luciferase reporter, luminescence, uHTS | activation, % at 10 µM | UPR activation; percent of tunicamycin response over DMSO baseline | AID 449763, 2010 | 330,000 compounds, 0.34% hits;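 active means at 10 µM dose, activation of 40% or more, normalized to positive control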;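 further: 100% = tunicamycin at 10 µg/mL and 0% = DMSO alone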
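Material: CHO-CHOP cells, stable luciferase reporter of PERK-eIF2a-CHOP signalling; quantity: 500 reporter cells seeded per well; buffer or medium: F12 medium containing 10% fetal bovine serum; compound: one dose, 10 µM in 0.5% DMSO; incubation: 6 h compound treatment, 37 °C; measured by: Steady-Glo luciferase luminescence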
697 NFkB inh: inhibitors of PMA/ionomycin-induced NF-kB reporter, 697 cells, primary screen, B-cell NF-kB inhibitor project, cell-based, luminescence, uHTS | 330,000 compounds, 0.33% hits | 697 B-cell NF-kB luciferase reporter, 16 h | inhibition, % at 4 µM | AID 435022, 2010; in the data active means inhibition above about 35%
CHOP inh conf: retest of CHOP induction inhibitors, confirmation, cell-based; shares compounds with CHOP inh; AID 504437, 2011; inhibition, % at 10 µM; CHO-CHOP promoter luciferase reporter, tunicamycin-induced, luminescence; 2,100 compounds, 45% hits;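 active means mean of three repeat readings of reporter signal inhibition above a set limit, cut at about 70% in these data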;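 further: 0% = tunicamycin plus vehicle and 100% = wells lacking tunicamycin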
* marks the source's active call; other numbers are inactive results; . = not tested or not shown. Only some compounds are listed: those with a hit (about 3.9% of all), similar ones and a draw of the others.

SMILES	Jurkat NFkB inh	Gli-Sufu block	UPR XBP1 act	CHOP inh	CHOP UPR activ	697 NFkB inh	CHOP inh conf
F[B-](F)(F)COCc1ccccc1Br	.	-3	.	.	.	.	.
CCOc1ccc(N2CC(C(=O)Nc3cccc(C(=O)NC4CC4)c3)CC2=O)cc1 (configuration not stated)	-7	9	0	.	-3	11	.
COc1ccc(Cl)cc1NC(=O)c1cc(-c2cc(C)ccc2O)n[nH]1	-11	-9	1	100*	0	17	-9
O=C(NCC1CCCO1)c1ccc2c(=O)n(Cc3cccc(Br)c3)c(=S)[nH]c2c1 (configuration not stated)	1	8	5	107*	-1	-2	-14
COc1cc(OC)c(OC)cc1/C=N/Nc1ncnc2c1[nH]c1ccccc12	36	2	11	104*	-1	-73	72*
Cc1ccc(NCc2n[nH]c(=S)n2Cc2ccccc2)cc1Cl	.	13	.	100*	.	.	-45
CN1C(=O)CSC1=NCC12CC3CC(CC(C3)C1)C2	-26	0	-5	105*	0	0	7
O=C(Cn1ncc2c3ccccc3n(Cc3ccccc3)c2c1=O)NCc1ccco1	10	-4	-2	96*	1	13	16
COc1ccc(OC)c(Nc2nc3nonc3nc2N2CCCC(C)C2)c1 (configuration not stated)	9	33	2	77*	0	-8	.
Cc1ccc(Cl)cc1NC1=C/C(=N\S(=O)(=O)c2cccs2)c2ccccc2C1=O	41	11	-6	109*	-6	-59	116*
C/C(N)=C(/C#N)C(=O)COC(=O)C1CCC(C(C)(C)C)CC1 (configuration not stated)	5	8	0	97*	4	-4	87*
CN(C)CC(=O)c1ccc(-c2ccccc2)cc1	-5	5	-1	27	-1	17	.
Cc1ccc(NC(=O)c2cc(NC(=O)c3ccco3)ccc2N2CCOCC2)cc1	0	17	-1	42	-1	-4	.
Cc1cc(C)c(COCc2cc(/C=N/O)c(C)cc2C)cc1/C=N/O	-5	9	-4	108*	1	-12	62
Cc1cc(C)c(NC(=O)COC(=O)c2nc3nccc(C)n3n2)c(Cl)c1	-8	-8	-2	.	0	8	.
Cc1cccc2c1N(CCOc1ccc(C(C)(C)C)cc1)C(=O)C2=O	0	5	3	100*	2	10	1
COC(=O)C1=C(C)N(c2cc(C)cc(C)c2)/C(=C/c2ccc(O)cc2)C1=O	7	-9	0	35	0	-9	.
O=C(CCCCCN1C(=O)c2ccccc2C1=O)Nc1ccccc1	10	-5	-5	28	-1	7	.
Cc1ccc(OCC(=O)N2N=C(C(F)(F)F)CC2(O)C(C)(C)C)cc1C (configuration not stated)	-16	8	-1	103*	-2	-71	116*
Nc1ccc2c(c1)C(=O)c1ccccc1C2=O	-67	-56	6	.	0	-61	.
COc1ccc(NC(=O)c2oc3ccccc3c2NC(=O)C(C)(C)C)cc1	-2	-5	7	103*	0	8	14
Cc1ccc(C(=O)Oc2oc(-c3ccco3)nc2C=Nc2ccccc2)cc1	.	.	.	102*	.	.	-24
Cc1ccccc1CNC(=O)C(=O)NCCC1CCCCN1S(=O)(=O)c1cccs1 (configuration not stated)	-5	-1	2	.	1	-26	.
Cc1ccc(NC(=O)Nc2nnc(-c3ccncc3)s2)cc1C	-20	-13	3	104*	1	-33	68
Cc1ccc(OCCC(=O)OCC(=O)NC(=O)c2ccccc2)cc1	9	-8	0	.	0	-11	.
SMILES	Jurkat NFkB inh	Gli-Sufu block	UPR XBP1 act	CHOP inh	CHOP UPR activ	697 NFkB inh	CHOP inh conf
C[C@H]1CN=C(Nc2ccccc2)N1CCC1CCCC1	7	6	3	.	-1	-3	.
O=C1C(C2=NC(c3ccccn3)C3C(=O)N(c4ccc(Cl)cc4Cl)C(=O)C23)=C(O)c2ccccc21 (configuration not stated)	5	2	3	105*	20	-4	118*
Cc1ccc(C(=O)N2CCCC(N3CCN(c4ccccc4C)CC3)C2)c(=O)[nH]1 (configuration not stated)	2	15	-1	.	0	-4	.
COc1cccc(NC(=O)CCc2c(C)nc3nc(CNC(=O)c4cccc(F)c4)nn3c2C)c1	-8	2	-5	.	-1	10	.
Cc1cc(N)ccc1NC(=O)c1ccccc1	-1	-1	-1	-8	1	18	.
Cc1cc(C(=O)N/N=C/c2cc(Br)ccc2OC(=O)c2ccccc2Cl)n[nH]1	11	-1	2	99*	1	2	34
COc1ccc(/C=N/n2c(=O)[nH]c3c([nH]c4ccc(C)cc43)c2=O)cc1CN1CCOCC1	.	-4	.	4	.	.	.
COc1cc(C(=O)O/N=C2\C=CC(=O)C(C)=C2)cc(OC)c1OC	26	11	-8	108*	-2	-16	99*
CC1CCC(C(C)C)C(OC(=O)COC(=O)c2cc(O)ccc2N)C1 (configuration not stated)	18	0	26	105*	23	1	109*
CSCCC(NC(=O)C1CCC(C)CC1)C(=O)Nc1ccc(NC(C)=O)cc1 (configuration not stated)	11	-14	10	.	1	-9	.
CCOc1ccc(C(=O)C(CN2CCOCC2)c2ccccc2)cc1 (configuration not stated)	.	12	.	-68	.	.	.
Cc1nnc(NC(=O)c2sc3nc(-c4cccs4)cc(C(F)(F)F)c3c2N)s1	25	37	-6	106*	-5	-1	94*
Cc1ccc(NC(=O)COC(=O)CC2CCCC2)cc1F	12	1	-1	.	2	22	.
O=C(NCc1ccccc1)c1cc(-c2ccncc2)nc2ccc(S(=O)(=O)N3CCOCC3)cc12	4	2	0	103*	1	-1	108*
Cc1ccc(OCCN2CCN(CC(O)Cn3c4ccccc4c4ccccc43)CC2)cc1 (configuration not stated)	7	.	6	96*	2	0	.
COc1ccc(CCNC(=O)C(C)n2nc(C)n3c(cc4occc43)c2=O)cc1OC (configuration not stated)	-1	4	-9	.	-1	12	.
O=C(COc1ccc(Cl)cc1Cl)NCCC1=CCCCC1	-5	-11	0	107*	0	-6	115*
COc1ccc(Nc2nc(N)c([N+](=O)[O-])c(NCc3ccccc3)n2)cc1	-8	5	8	15	3	5	.
CN(C(=O)CCl)C1CCCc2ccccc21 (configuration not stated)	.	7	.	106*	.	.	80*
